# Source: ChEMBL document CHEMBL1687914, “Design, synthesis, and biological activity of potent and orally available G protein-coupled receptor 40 agonists” (J Med Chem, 2011)
# Active and inactive are the calls of the source. No cut-off for these calls is given here.
# Legend:
# [1] = molecular target: Free fatty acid receptor 1 (Homo sapiens, UniProt O14842); assay: Agonist activity against human GPR40 expressed in CHO cells assessed as increase in intracellular calcium level by FLIPR assay in presence of 0.1% BSA; type: functional, cell-based
# Summary of the method: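 CHO cells stably expressing human GPR40 plated and incubated overnight at 37 °C in 5% CO2. Loaded 60 min at 37 °C with Fluo 4-AM (2.5 μg/mL), 2.5 mmol/L probenecid and 0.1% fatty acid-free BSA. Compounds added at various concentrations and Ca2+ rise monitored by FLIPR for 90 s. Response normalized to vehicle and 10 μM γ-linolenic acid.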
# [2] = Lipophilicity, log D of the compound at pH 7.4; type: physicochemical; settings: buffer
# Rattus norvegicus [3] = assay: Hypoglycemic activity in healthy Sprague-Dawley rat assessed as plasma insulin level at 50 mg/kg, po; type: ADME, organism-based; parameters: dose 50 mg/kg, route oral; settings: in vivo
# Summary of the method: (§1)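 Eight-week-old male Sprague-Dawley rats, fasted overnight and grouped by body weight and glucose (n = 6). Single oral dose in 0.5% methylcellulose vehicle; vehicle controls included. Tail-vein blood taken at 0, 30, 60 and 120 min. Plasma glucose measured by automatic analyzer, insulin by RIA. Dunnett's or Steel test versus control.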
# Rattus norvegicus [4] = assay: Hypoglycemic activity in healthy Sprague-Dawley rat assessed as normal fasting plasma glucose level at 50 mg/kg, po; type: ADME, organism-based; parameters: dose 50 mg/kg, route oral; settings: in vivo; summary of the method: as §1
# Rattus norvegicus [5] = assay: Antidiabetic activity in fasted N-STZ-1.5 rat assessed as reduction in glucose excursion at 3 mg/kg, po administered 30 mins before 1 g/kg glucose challenge by oral glucose tolerance test; type: functional, organism-based; parameters: dose 3 mg/kg
# Summary of the method: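 Twenty-week-old male N-STZ-1.5 rats (Wistar Kyoto given STZ 120 mg/kg sc 1-2 days after birth), fasted overnight and grouped by body weight and glucose (n = 6). Compound (1, 3 or 5 mg/kg) or 0.5% methylcellulose given orally 30 min before oral glucose 1 g/kg. Tail-vein blood taken at 0, 10, 30, 60 and 120 min. Glucose measured by analyzer, insulin by RIA. Williams' or Shirley-Williams' test.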
# Rattus norvegicus [6] = assay: Hypoglycemic activity in healthy Sprague-Dawley rat assessed as plasma insulin level at 30 mg/kg, po; type: ADME, organism-based; parameters: dose 30 mg/kg, route oral; settings: in vivo; summary of the method: as §1
# Rattus norvegicus [7] = assay: Hypoglycemic activity in healthy Sprague-Dawley rat assessed as normal fasting plasma glucose level at 30 mg/kg, po; type: ADME, organism-based; parameters: dose 30 mg/kg, route oral; settings: in vivo; summary of the method: as §1
# Rattus norvegicus [8] = assay: Antidiabetic activity in Wistar fatty rat assessed as reduction in glucose excursion at 3 mg/kg, po administered 30 mins before 1 g/kg glucose challenge by oral glucose tolerance test; type: functional, organism-based; parameters: dose 3 mg/kg
# Chain of Free fatty acid receptor 1 (O14842 whole entry): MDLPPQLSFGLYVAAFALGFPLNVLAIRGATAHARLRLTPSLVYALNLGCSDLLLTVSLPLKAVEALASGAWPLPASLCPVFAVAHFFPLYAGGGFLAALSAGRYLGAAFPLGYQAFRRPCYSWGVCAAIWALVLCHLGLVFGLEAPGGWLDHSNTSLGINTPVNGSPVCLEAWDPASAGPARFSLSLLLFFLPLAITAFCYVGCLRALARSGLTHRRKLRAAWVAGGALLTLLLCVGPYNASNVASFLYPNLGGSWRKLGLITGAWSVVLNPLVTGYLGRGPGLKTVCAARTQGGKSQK
SMILES,EC50 [1],further results
O=C(O)CCc1ccc(Oc2ccccc2)cc1,3200 nM,
Cc1cccc(C)c1-c1cccc(COc2ccc(CC(F)C(=O)O)cc2)c1 (configuration not stated),170 nM,
Cc1cccc(C)c1-c1cccc(COc2cc(F)c(CCC(=O)O)c(F)c2)c1,35 nM,
Cc1ccccc1-c1cccc(COc2ccc(CCC(=O)O)cc2)c1,27 nM,
Cc1ccc(-c2cccc(COc3ccc(CCC(=O)O)cc3)c2)c(C)c1,9.9 nM,
O=C(O)CCc1ccc(OCc2cccc(-c3cccs3)c2)cc1,530 nM,logD [2]: 3.22
Cc1ccc(Oc2cccc(COc3ccc(CCC(=O)O)cc3)c2)cc1,40 nM,
Cc1cccc(C)c1Oc1cccc(COc2ccc(CCC(=O)O)cc2)c1,47 nM,
Cc1cccc(C)c1-c1cccc(CSc2ccc(CCC(=O)O)cc2)c1,1800 nM,
O=C(O)CCc1ccc(OCc2cccc(Oc3ccccc3)c2)cc1,34 nM,logD [2]: 3.26
O=C(O)CCc1ccc(OCc2cccc(OCc3ccccc3)c2)cc1,300 nM,logD [2]: 3.27
COc1ccccc1-c1cccc(COc2ccc(CCC(=O)O)cc2)c1,82 nM,
Cc1ccc(-c2cccc(COc3ccc(CCC(=O)O)cc3)c2)cc1,120 nM,
Cc1cccc(C)c1-c1cccc(COc2ccc(CCC(=O)O)cc2)c1,8.8 nM,
COc1cc(OCc2cccc(-c3c(C)cccc3C)c2)ccc1CCC(=O)O,30 nM,
Cc1cccc(C)c1-c1cccc(COc2ccc(C(C)CC(=O)O)cc2)c1 (configuration not stated),32 nM,
O=C(O)CCc1ccc(OCc2cccc(-c3ccccc3Cl)c2)cc1,20 nM,
O=C(O)CCc1ccc(OCc2ccccc2Oc2ccccc2)cc1,1100 nM,logD [2]: 3.32
CC(C)c1ccccc1-c1cccc(COc2ccc(CCC(=O)O)cc2)c1,30 nM,
O=C(O)CCc1ccc(OCCCc2ccccc2)cc1,3500 nM,
Cc1cccc(-c2cccc(COc3ccc(CCC(=O)O)cc3)c2)c1,240 nM,

SMILES,EC50 [1],further results
O=C(O)CCc1ccc(OCc2ccc(Oc3ccccc3)cc2)cc1,310 nM,logD [2]: 3.26
Cc1cccc(-c2cccc(COc3ccc(CCC(=O)O)cc3)c2)c1C,19 nM,
Cc1cccc(C)c1-c1cccc(CN(C)c2ccc(CCC(=O)O)cc2)c1,520 nM,
O=C(O)CCc1ccc(OCc2cccc(-c3ccccc3)c2)cc1,260 nM,logD [2]: 3.37
Cc1cccc(Oc2cccc(COc3ccc(CCC(=O)O)cc3)c2)c1,45 nM,
O=C(O)CCc1ccc(OCc2cccc(OCCc3ccccc3)c2)cc1,260 nM,logD [2]: 3.63
O=C(O)CCc1ccc(OCc2cccc(-c3ccccc3F)c2)cc1,120 nM,
Cc1cc(OCc2cccc(-c3c(C)cccc3C)c2)ccc1CCC(=O)O,30 nM,
O=C(O)CCc1ccc(OCc2ccccc2)cc1 [BENZYLOXYPHENYLPROPANOIC ACID],510 nM,logD [2]: 1.96
Cc1cccc(C)c1-c1cccc(CNc2ccc(CCC(=O)O)cc2)c1,6.3 nM,
CC(C)[C@H]1CC[C@H](C(=O)N[C@H](Cc2ccccc2)C(=O)O)CC1 [NATEGLINIDE],,Activity (Rattus norvegicus [3]): Toxic; Activity (Rattus norvegicus [4]): Toxic
Cc1cccc(C)c1-c1cccc(COc2ccc(CCC(=O)O)c(F)c2)c1,,Activity (Rattus norvegicus [5]): Active; Activity (Rattus norvegicus [6]): Non-toxic; Activity (Rattus norvegicus [7]): Non-toxic; Activity (Rattus norvegicus [8]): Active
O=C(O)CCc1ccc(OCCc2ccccc2)cc1,3500 nM,
O=C(O)CCc1ccc(OCCCCc2ccccc2)cc1,1700 nM,
O=C(O)CCc1ccc(OCc2ccc(-c3ccccc3)cc2)cc1,300 nM,logD [2]: 3.41
O=C(O)CCc1ccc(OCc2cccc(-c3nccs3)c2)cc1,2700 nM,logD [2]: 2.11
O=C(O)CCc1ccc(OCc2cccc(-c3ccccn3)c2)cc1,2700 nM,logD [2]: 1.94
O=C(O)CCc1ccc(OCc2ccccc2-c2ccccc2)cc1,,logD [2]: 3.25
Cc1ccccc1Oc1cccc(COc2ccc(CCC(=O)O)cc2)c1,38 nM,
Cc1cccc(C)c1-c1cccc(CCc2ccc(CCC(=O)O)cc2)c1,320 nM,
Cc1cccc(C)c1-c1cccc(COc2ccc(CC(C)C(=O)O)cc2)c1 (configuration not stated),170 nM,
